According to ChEMBL document CHEMBL3112570, “Design, synthesis, and evaluation of pyrrolo[2,1-f][1,2,4]triazine derivatives as novel hedgehog signaling pathway inhibitors” (Bioorg Med Chem, 2014):
pIC50: −log10 of the molar value.

Experiments:
[1] = Inhibition of hedgehog signaling pathway in mouse NIH/3T3 cells after 48 hrs by Gli-luciferase reporter gene assay; assay type: cell-based; conditions: NIH3T3, 48 h
How it was run: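 NIH3T3 cells stably carrying a Gli-luciferase reporter, kept in DMEM + 10% FBS with puromycin. Seeded at 2 × 10⁴ cells/well and cultured overnight at 37 °C, 5% CO₂. Compounds added as an 8-point series (0.05–300 nM) in medium with 0.5% FBS plus Sonic Hedgehog agonist 0.7 µg/mL, n = 4 wells per concentration, 48 h. […] Lysates read by dual-luciferase.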

[2] = Apparent volume of distribution in Sprague-Dawley rat at 1 mg/kg, iv by LC/MS/MS analysis; assay type: ADME, organism-based; design: dose 1 mg/kg, route intravenous; conditions: in vivo, read-out: Vz
How it was run: (§1)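 Sprague-Dawley rats dosed iv at 1 mg/kg (n = 3). Blood samples were centrifuged at 4000 rpm for 5 min at 4 °C to give plasma. PK parameters were derived from plasma concentration-time data by noncompartmental analysis.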

[3] = Cmax in Sprague-Dawley rat at 1 mg/kg, iv by LC/MS/MS analysis; assay type: ADME, organism-based; design: dose 1 mg/kg, route intravenous; conditions: in vivo; how it was run: as §1
[4] = AUC in Sprague-Dawley rat at 1 mg/kg, iv by LC/MS/MS analysis; assay type: ADME, organism-based; design: dose 1 mg/kg, route intravenous; conditions: plasma; how it was run: as §1
[5] = Mean residence time (0 to t) in Sprague-Dawley rat at 1 mg/kg, iv by LC/MS/MS analysis; assay type: ADME, organism-based; design: dose 1 mg/kg, route intravenous; conditions: in vivo; how it was run: as §1
[6] = Elimination half life in Sprague-Dawley rat at 1 mg/kg, iv by LC/MS/MS analysis; assay type: ADME, organism-based; design: dose 1 mg/kg, route intravenous; conditions: in vivo, read-out: beta t1/2 (converted); how it was run: as §1
[7] = Clearance in Sprague-Dawley rat at 1 mg/kg, iv by LC/MS/MS analysis; assay type: ADME, organism-based; design: dose 1 mg/kg, route intravenous; conditions: in vivo; how it was run: as §1

Row | SMILES | pIC50 [1] | Vd [2] [L/kg] | Cmax [3] [ng/mL] | AUC [4] [ng·h/mL] | MRT last [5] [h] | half-life [6] [h] | clearance [7] [mL/min/kg]
1 | CCCc1cc(-c2ccc(OC(F)(F)F)cc2)nc(Nc2ccc(C(=O)Nc3c(C)cccc3C)cc2)n1 | 9.10 |  |  |  |  |  | 
2 | Cc1ccc(CN2CCN(C)CC2)cc1NC(=O)c1ccc(Nc2nc(-c3ccc(OC(F)(F)F)cc3)c3cccn3n2)cc1 | 8.77 |  |  |  |  |  | 
3 | O=C(Nc1cccc(CN2CCOCC2)c1)c1ccc(Nc2nc(-c3ccc(OC(F)(F)F)cc3)c3cccn3n2)cn1 | 8.06 |  |  |  |  |  | 
4 | CCc1cnc(Nc2ccc(C(=O)Nc3c(C)cccc3C)cc2)nc1-c1ccc(OC(F)(F)F)cc1 | 8.28 |  |  |  |  |  | 
5 | Cc1cccc(C)c1NC(=O)c1ccc(Nc2nc(C)c(C)c(-c3ccc(OC(F)(F)F)cc3)n2)cc1 | 8.80 |  |  |  |  |  | 
6 | Cc1ccc(CN2CCOCC2)cc1NC(=O)c1ccc(Nc2nc(-c3ccc(OC(F)(F)F)cc3)c3cccn3n2)cc1 | 9.08 | 5.23 | 2720 | 2230 | 4.83 | 8.86 | 6.9
7 | CS(=O)(=O)c1ccc(C(=O)Nc2ccc(Cl)c(-c3ccccn3)c2)c(Cl)c1 [VISMODEGIB] | 8.14 |  | 1250 | 2460 | 2.23 | 1.64 | 6.77
8 | Cc1ccc(CN2CCCCC2)cc1NC(=O)c1ccc(Nc2nc(-c3ccc(OC(F)(F)F)cc3)c3cccn3n2)cc1 | 9.21 |  |  |  |  |  | 
9 | Cc1ccc(CN2CCOCC2)cc1NC(=O)c1ccc(Nc2nc(-c3ccc(OC(F)(F)F)cc3)c3cccn3n2)cn1 | 8.96 | 5.97 | 4190 | 1940 | 3.49 | 8.34 | 8.38
10 | Cc1ccc(CN2CCOCC2)cc1NC(=O)c1ccc(Nc2nc(-c3cccnc3)c3cccn3n2)cc1 | 8.80 |  |  |  |  |  | 
11 | Cc1ccc(CN2CCOCC2)cc1NC(=O)c1ccc(Nc2nc(-c3ccccn3)c3cccn3n2)c(F)c1 | 9.14 |  |  |  |  |  | 
12 | Cc1ccc(CN2CCOCC2)cc1NC(=O)c1ccc(Nc2nc(-c3ccccc3)c3cccn3n2)cc1 | 8.82 |  |  |  |  |  | 
13 | Cc1ccc(CN2CCCCC2)cc1NC(=O)c1ccc(Nc2nc(-c3cnn(C)c3)c3cccn3n2)cc1 | 7.95 |  |  |  |  |  | 
14 | Cc1cccc(C)c1NC(=O)c1ccc(Nc2nc(-c3ccc(OC(F)(F)F)cc3)c3cccn3n2)cc1 | 8.80 | 12.6 | 2440 | 1430 | 4.68 | 15.2 | 9.66
15 | Cc1cc(-c2ccc(OC(F)(F)F)cc2)nc(Nc2ccc(C(=O)Nc3c(C)cccc3C)cc2)n1 | 8.85 |  |  |  |  |  | 
16 | Cc1ccc(CN2CCOCC2)cc1NC(=O)c1ccc(Nc2nc(-c3cnn(C)c3)c3cccn3n2)cc1 | 8.92 | 2.19 | 1070 | 791 | 1.31 | 1.23 | 21.1
17 | Cc1ccc(CN2CCOCC2)cc1NC(=O)c1ccc(Nc2nc(-c3ccccn3)c3cccn3n2)cc1 | 9.01 | 2.85 | 637 | 764 | 1.64 | 1.51 | 22
18 | Cc1ccc(CN2CCOCC2)cc1NC(=O)c1ccc(Nc2nc(-c3ccccn3)c3cccn3n2)cn1 | 8.96 |  |  |  |  |  | 
19 | Cc1ccc(CN2CCCC2)cc1NC(=O)c1ccc(Nc2nc(-c3cnn(C)c3)c3cccn3n2)cc1 | 7.91 |  |  |  |  |  | 
20 | Cc1ccc(CN2CCCC2)cc1NC(=O)c1ccc(Nc2nc(-c3ccc(OC(F)(F)F)cc3)c3cccn3n2)cc1 | 8.77 |  |  |  |  |  | 
21 | Cc1ccc(CN2CCN(C)CC2)cc1NC(=O)c1ccc(Nc2nc(-c3cnn(C)c3)c3cccn3n2)cc1 | 8.12 |  |  |  |  |  | 
